An excerpt weighted towards active compounds, which were near 2.8% of everything screened.
EBI2 antag: blocks human EBI2 receptor beta-arrestin signaling; EBI2 beta-arrestin recruitment, luminescence, 7a,25-OHC stimulated; inhibition, % at 5 µM; 360,000 tested, 0.81% active; AID 651636; in the data active means inhibition above about 38%;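 further: enzyme fragment complementation signal reports receptor beta-arrestin coupling in cells; 0% = agonist plus DMSO wells and 100% = wells without agonist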
MC4R antagonist: human MC4R antagonism in cAMP assay. 360,000 tested, 0.48% active. P32245. inhibition, % at 6.5 µM. AID 540295. MC4R-expressing cells, MTII-stimulated cAMP, LANCE TR-FRET;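 active means inhibition above its plate's cutoff, the mean of tested wells on that plate plus 3 SD, cut at about 29% in these data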;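 further: 0% = Melanotan II alone and 100% = Melanotan II plus saturating MCL0020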
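Assay system: human MC4R-expressing U2OS cells; reagent: Melanotan II stimulation of cells; dosing: 6.5 µM single dose; timing: compound 30 min, challenge 1 h, detection 1 h; signal: TR-FRET cAMP assay; replicates: one well per compound, no replicates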
MC4R barr agon: activates human MC4R beta-arrestin recruitment. U2OS MC4R beta-arrestin complementation, luminescence; percent of melanotan II response, DMSO zero. activation, % at 8.9 µM. 360,000 tested, 0.98% active. AID 540308;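 active means activation above a per-plate cutoff, the mean activation of sample wells on that plate plus 3 SD, cut at about 8% in these data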
m5-HT2A agonist: mouse HTR2A agonism via beta-arrestin recruitment | CHO-K1 mHTR2A beta-arrestin complementation, luminescence; percent of 30 µM serotonin response | P35363 | activation, % at 7.6 µM | 360,000 tested, 0.66% active;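 active means activation above a run cutoff, the mean activation of all tested compounds plus 3 SD, cut at about 14% in these data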;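 further: 0% = plate median of compound wells and 100% = 30 µM serotonin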
Target sequence (P35363 whole entry, looked up): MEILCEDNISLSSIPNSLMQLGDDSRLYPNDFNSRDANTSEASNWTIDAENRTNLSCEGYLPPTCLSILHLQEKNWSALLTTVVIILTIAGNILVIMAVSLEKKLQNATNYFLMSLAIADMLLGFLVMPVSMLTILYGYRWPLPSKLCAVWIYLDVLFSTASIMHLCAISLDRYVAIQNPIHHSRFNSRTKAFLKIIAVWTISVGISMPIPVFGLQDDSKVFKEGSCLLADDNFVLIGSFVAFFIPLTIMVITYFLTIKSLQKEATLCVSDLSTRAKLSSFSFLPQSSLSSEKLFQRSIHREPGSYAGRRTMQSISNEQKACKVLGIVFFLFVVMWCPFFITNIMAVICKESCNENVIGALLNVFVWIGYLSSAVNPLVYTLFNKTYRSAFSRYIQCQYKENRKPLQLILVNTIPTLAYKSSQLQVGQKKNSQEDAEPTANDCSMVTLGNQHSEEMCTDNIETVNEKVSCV
MC4R barr ag: human MC4R beta-arrestin agonism confirmation | shares compounds with MC4R barr agon | 2,400 tested, 31% active | AID 602192 | U2OS MC4R beta-arrestin recruitment, luminescence; scaled DMSO 0%, Melanotan II 100% | activation, % at 8.9 µM;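 active means mean activation across replicates above the hit cutoff set in the earlier primary screen, cut at about 8% in these data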
MOR DOR agonist: counter-screen for MC4R agonists: agonists of mu-delta opioid heterodimer; shares compounds with MC4R barr agon; U2OS PathHunter beta-arrestin, beta-gal luminescence; percent of deltorphin B response, DMSO zero; activation, % at 9.2 µM; 2,400 tested, 5.8% active; AID 602194;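 active means mean activation across replicates exceeds the hit threshold derived in the earlier primary screen, cut at about 18% in these data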;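 further: 100% = deltorphin B at 0.9 µM final and 0% = DMSO alone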
* marks the source's active call; other numbers are inactive results; x = not tested or not shown.

SMILES	EBI2 antag	MC4R antagonist	MC4R barr agon	m5-HT2A agonist	MC4R barr ag	MOR DOR agonist
O=C(COC(=O)c1ccc2ncsc2c1)Nc1cc([N+](=O)[O-])ccc1Cl	0	1	23*	2	8	13
C=C(C)c1cccc(C(C)(C)NC(=O)NCc2ccncc2)c1	9	6	-3	8	x	x
Cc1ccccc1NC(=O)Cc1nc(COC(=O)Cc2c(F)cccc2Cl)cs1	5	12	2	1	x	x
CCOC(=O)c1sc2nc(NC(=O)C(C)(C)C)sc2c1C	0	16	10.0*	3	0	8
Cc1ccccc1/C=N/n1c(-c2cc(-c3ccccc3)n[nH]2)n[nH]c1=S	24	23	13*	6	4	5
Cc1ccc2nc(SCC(=O)c3c[nH]c4ccccc34)[nH]c2c1	-6	-2	12*	1	5	4
Cc1[nH]c2ccccc2c1C(=O)c1cc(Cc2ccccc2)sc1N	16	x	x	0	x	x
C=CCn1c(SCC(=O)Nc2ccc(C(=O)OC(C)C)cc2)nnc1-c1cccs1	6	17	23*	8	1	2
Cc1noc(C)c1S(=O)(=O)N(C)C[C@H]1Oc2c(NC(=O)C3CCCCC3)cccc2C(=O)N([C@H](C)CO)C[C@@H]1C	-4	10	1	3	x	x
CCc1ccc(-c2nc(CN3CCC(C(=O)N4CCN(c5ccccn5)CC4)CC3)c(C)o2)cc1	7	-5	-1	-10	x	x
COc1ccc(C(=O)N2[C@@H](C(C)C)COc3cc(Br)ccc3S2(=O)=O)cc1	-5	10	1	-5	x	x
C=C(C)CNC(=S)NNC(=O)CCn1c2ccc(Cl)cc2c2cc(Cl)ccc21	-7	-1	11*	5	6	3
O=C(N/N=C1/CC(c2ccccc2)Oc2ccccc21)C1CC1 (configuration not stated)	5	10	9.6*	0	8.7*	9
CSc1cccc(NC(=O)CN(c2ccc(C)cc2C)S(C)(=O)=O)c1	12	11	10*	4	-1	4
Cc1ccc(S(=O)(=O)N(CCC(=O)NCc2ccc(S(N)(=O)=O)cc2)c2ccccc2)cc1	3	8	0	-8	x	x
O=C(Nc1ccccc1)Nc1ccc2ccccc2c1	1	9	2	-3	x	x
CC1CC(C)CN(C(=S)Nc2ccc(SC(F)F)cc2)C1 (configuration not stated)	-14	12	24*	-1	5	11
COc1ccc(NC(=O)COC(=O)c2cc(SC)ccc2Cl)c(OC)c1	4	7	22*	1	9.1*	12
Cc1ccc(NC(=O)c2cc(S(=O)(=O)N3CCCCC3)c[nH]2)cc1Cl	8	13	0	-6	x	x
COc1ccc(-c2ccc(-c3noc(-c4ccccc4OC)n3)c(OC)n2)cc1	29	5	10*	-3	2	1
OC(CN1CCN(C(c2ccccc2)c2ccccc2)CC1)c1ccc(Br)cc1 (configuration not stated)	13	8	5	-10	x	x
CC(C)n1cc(/C=N/Nc2ccc(Cl)c(C(=O)O)c2)c2ccccc21	0	25	0	5	x	x
Cc1cc(-c2n[nH]c(=S)n2/N=C/c2ccc(Br)s2)n[nH]1	-4	10	-2	2	x	x
Cc1cc(Nc2ccc(F)c(F)c2)nc(-c2ccccc2O)n1	20	4	14*	-1	4	5
Cc1sc2ncnc(N3CCC(C(=O)Nc4ccc(C#N)cc4)CC3)c2c1C	-4	13	11*	-4	0	8
SMILES	EBI2 antag	MC4R antagonist	MC4R barr agon	m5-HT2A agonist	MC4R barr ag	MOR DOR agonist
COC(=O)c1ccc(COC(=O)c2ccc(CS(=O)(=O)c3ccc(C)cc3)cc2)cc1	18	3	1	4	x	x
CSc1cccc(NC(=O)CN(c2cccc(C)c2)S(C)(=O)=O)c1	-4	2	0	0	x	x
COCCN1C(=O)CSCC1(C)C(=O)NC(C)C (configuration not stated)	-2	x	x	2	x	x
O=C(CSc1ccccc1)Nc1ccc(C(=O)Nc2ccc(O)cc2)cc1	-3	5	28*	4	15*	5
O=C(/C=C/c1cccc(F)c1)OCC(=O)N1CCc2ccccc21	1	8	28*	-1	0	3
CCN(c1ccc(Cl)cc1)S(=O)(=O)c1nnc(NC(=O)C(C)C)s1	-1	-4	10*	6	1	6
COCc1ccc(CN2CCC(n3nccc3NC(=O)c3ccc4c(c3)OCO4)CC2)o1	-3	-2	0	-4	x	x
Cc1onc(-c2ccccc2)c1C(=O)Nc1nc(-c2cc(F)ccc2F)cs1	20	-6	34*	6	8	6
COc1cc(/C=N/NC(=O)c2sc3nc(C)cc(C)c3c2N)ccc1O	-10	1	16*	7	1	3
N=c1n(CC(=O)c2ccc(Br)s2)c2ccccc2n1Cc1ccccc1	2	-2	14*	-8	13*	18*
Cc1ccc([N+](=O)[O-])cc1NC(=S)NC(=O)C(C)(C)C	10	0	-1	1	x	x
CCN(c1ccc(OC)cc1)S(=O)(=O)c1nnc(NC(=O)C2CCCCC2)s1	1	4	12*	2	1	7
COc1ccc2c(c1)Cc1cc(NC(=O)c3ccccc3-c3ccccc3C(=O)O)ccc1-2	-6	-4	0	10	x	x
COc1ccc2ccc(O)c(CN(C)CC(=O)Nc3ccccc3C(F)(F)F)c2c1	2	14	13*	-1	7	10
O=C(N/N=C1\CC(c2ccccc2)Oc2ccccc21)c1ccc(O)cc1 (configuration not stated)	11	9	0	-8	x	x
CCCn1nc(C(=O)Nc2cccc(C(=O)OC)c2)c2ccccc2c1=O	6	13	-1	-2	x	x
Cc1cc(C)c2c(N)c(C(=O)Nc3ccccc3Br)sc2n1	28	-1	10.0*	4	0	5
CCOC(=O)CSc1c(-c2ccc(Cl)cc2)[nH]c2ccccc12	1	12	11*	2	4	14
COc1ccc(NC(=O)c2ccccc2NC(=O)c2ccccc2)cc1	-2	3	9.6*	-5	2	5
CCN(CC(=O)Nc1ccccc1OC)C(=O)CN1C(=O)NC(C)(c2ccc3ccccc3c2)C1=O (configuration not stated)	-8	4	-1	-1	x	x
COC(=O)[C@@]12C[C@@H](CC(=O)N3CCN(C(=O)C4CC4)CC3)C(=O)N(Cc3cccc4ccccc34)C1=CCC(C)(C)C2	-6	x	x	-5	x	x
Cc1ccc(C)c(C(O)c2ncc(-c3ccccc3Cl)[nH]2)c1 (configuration not stated)	-5	-2	-1	-3	x	x

Compound activity from PubChem.
